Measurements from ChEMBL document CHEMBL3102806, “1,2,4-Triazole/oxime hybrids as new strategy for nitric oxide donors: Synthesis, anti-inflammatory, ulceroginicity and antiproliferative activities” (Eur J Med Chem, 2014).

Key:
Assay type in all cases: functional
[1] = tested on: MDA-MB-435; assay: Growth inhibition of human MDA-MB-435 cells after 48 hrs by sulforhodamine B assay; conditions: MDA-MB-435, 48 h
In short: (§1)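 NCI 60-cell-line panel (nine tumour subpanels), five-dose format: 10-fold dilutions from 10^-4 to 10^-8 M, 48 h continuous exposure, SRB protein stain. Percent growth at each level is derived from time-zero, untreated control and treated absorbances. GI50 is the concentration where [(Ti−Tz)/(C−Tz)]×100 = 50. Values outside the tested range are reported as above or below the limit.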

[2] = Growth inhibition of human RXF393 cells after 48 hrs by sulforhodamine B assay; conditions: RXF 393, 48 h; in short: as §1
[3] = tested on: NCI-H460; assay: Growth inhibition of human NCI-H460 cells after 48 hrs by sulforhodamine B assay; conditions: NCI-H460, 48 h; in short: as §1
[4] = tested on: HOP-62; assay: Growth inhibition of human HOP62 cells after 48 hrs by sulforhodamine B assay; conditions: HOP-62, 48 h
In short: (§2)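 NCI full ~60 cell line panel. Five 10-fold concentrations from 10^-4 to 10^-8 M, 48 h continuous exposure, SRB protein read-out. Time-zero, control and treated absorbances give percentage growth. GI50 is the concentration where [(Ti−Tz)/(C−Tz)]×100 = 50; TGI is where Ti = Tz; LC50 is where [(Ti−Tz)/Tz]×100 = −50.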

[5] = Growth inhibition of human HOP92 cells after 48 hrs by sulforhodamine B assay; conditions: HOP-92, 48 h; in short: as §2
[6] = tested on: DU-145; assay: Growth inhibition of human DU145 cells after 48 hrs by sulforhodamine B assay; conditions: DU-145, 48 h; in short: as §2
[7] = tested on: SK-OV-3; assay: Growth inhibition of human SKOV3 cells after 48 hrs by sulforhodamine B assay; conditions: SK-OV-3, 48 h
In short: (§3)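 NCI 60-cell-line panel, five-dose run at 10-fold dilutions from 10^-4 to 10^-8 M, 48 h continuous exposure. Viability by SRB protein stain. Percent growth is taken from time-zero, untreated-control and treated absorbances. GI50 is the concentration giving a 50% lower net protein increase than in control cells. TGI is taken at Ti = Tz, LC50 at a 50% loss of initial protein.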

[8] = tested on: SNB-19; assay: Growth inhibition of human SNB19 cells after 48 hrs by sulforhodamine B assay; conditions: SNB-19, 48 h; in short: as §3
[9] = tested on: 786-0; assay: Growth inhibition of human 786-0 cells after 48 hrs by sulforhodamine B assay; conditions: 786-0, 48 h; in short: as §2
[10] = tested on: CCRF-CEM; assay: Growth inhibition of human CCRF-CEM cells after 48 hrs by sulforhodamine B assay; in short: as §2
[11] = tested on: U-251; assay: Growth inhibition of human U251 cells after 48 hrs by sulforhodamine B assay; conditions: U-251, 48 h; in short: as §3
[12] = Growth inhibition of human UACC257 cells after 48 hrs by sulforhodamine B assay; conditions: UACC-257, 48 h; in short: as §3
[13] = tested on: MDA-MB-468; assay: Growth inhibition of human MDA-MB-468 cells after 48 hrs by sulforhodamine B assay; conditions: MDA-MB-468, 48 h; in short: as §1
[14] = Growth inhibition of human OVCAR5 cells after 48 hrs by sulforhodamine B assay; conditions: OVCAR-5, 48 h; in short: as §1
[15] = tested on: CAKI-1; assay: Growth inhibition of human CAKI-1 cells after 48 hrs by sulforhodamine B assay; conditions: CAKI-1, 48 h; in short: as §2
[16] = tested on: OVCAR-8; assay: Growth inhibition of human OVCAR8 cells after 48 hrs by sulforhodamine B assay; conditions: OVCAR-8, 48 h; in short: as §1
[17] = tested on: LOX IMVI; assay: Growth inhibition of human LOXIMVI cells after 48 hrs by sulforhodamine B assay; in short: as §1
[18] = tested on: BT-549; assay: Growth inhibition of human BT549 cells after 48 hrs by sulforhodamine B assay; conditions: BT-549, 48 h; in short: as §2
[19] = tested on: NCI-H23; assay: Growth inhibition of human NCI-H23 cells after 48 hrs by sulforhodamine B assay; conditions: NCI-H23, 48 h; in short: as §1
[20] = tested on: PC-3; assay: Growth inhibition of human PC3 cells after 48 hrs by sulforhodamine B assay; conditions: PC-3, 48 h; in short: as §1
[21] = tested on: HT-29; assay: Growth inhibition of human HT-29 cells after 48 hrs by sulforhodamine B assay; conditions: HT-29, 48 h; in short: as §2
[22] = tested on: SK-MEL-5; assay: Growth inhibition of human SK-MEL-5 cells after 48 hrs by sulforhodamine B assay; conditions: SK-MEL-5, 48 h; in short: as §3
[23] = tested on: SF-295; assay: Growth inhibition of human SF295 cells after 48 hrs by sulforhodamine B assay; conditions: SF-295, 48 h; in short: as §1
[24] = tested on: HL-60(TB); assay: Growth inhibition of human HL-60(TB) cells after 48 hrs by sulforhodamine B assay; conditions: HL-60, 48 h
In short: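 NCI 60-cell panel protocol: cells exposed continuously for 48 h to five 10-fold dilutions from 10^-4 to 10^-8 M. Growth estimated by SRB protein staining with time-zero, untreated-control and treated absorbances. Percentage growth computed at each level, and GI50 taken as the concentration giving a 50% lower net protein increase than control cells.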

[25] = Growth inhibition of human HCC2998 cells after 48 hrs by sulforhodamine B assay; conditions: HCC 2998, 48 h; in short: as §2
[26] = tested on: SK-MEL-28; assay: Growth inhibition of human SK-MEL-28 cells after 48 hrs by sulforhodamine B assay; conditions: SK-MEL-28, 48 h; in short: as §3
[27] = read-out: LC50 (the source's name)

SMILES: COc1ccc(-c2nnc(SCC(=O)Nc3ccc(/C(C)=N/O)cc3)n2-c2ccccc2)cc1OC
- GI50 [1]: > 100 µM
- TGI [1]: > 100 µM
- CC50 [1, 27]: > 100 µM
- GI50 [2]: 2.56 µM
- TGI [2]: 7.11 µM
- CC50 [2, 27]: > 100 µM
- GI50 [3]: > 100 µM
- TGI [3]: > 100 µM
- CC50 [3, 27]: > 100 µM
- GI50 [4]: 2.06 µM
- TGI [4]: 6.8 µM
- CC50 [4, 27]: > 100 µM
- GI50 [5]: 2.12 µM
- TGI [5]: 6.42 µM
- CC50 [5, 27]: > 100 µM
- GI50 [6]: 24.9 µM
- TGI [6]: > 100 µM
- CC50 [6, 27]: > 100 µM
- GI50 [7]: 2.73 µM
- TGI [7]: 13.7 µM
- CC50 [7, 27]: > 100 µM
- GI50 [8]: 6.43 µM
- TGI [8]: > 100 µM
- CC50 [8, 27]: > 100 µM
- GI50 [9]: 14.9 µM
- TGI [9]: > 100 µM
- CC50 [9, 27]: > 100 µM
- GI50 [10]: > 100 µM
- TGI [10]: > 100 µM
- CC50 [10, 27]: > 100 µM
- GI50 [11]: 3.62 µM
- TGI [11]: 19.6 µM
- CC50 [11, 27]: > 100 µM
- GI50 [12]: > 100 µM
- TGI [12]: > 100 µM
- CC50 [12, 27]: > 100 µM
- GI50 [13]: 16.4 µM
- TGI [13]: > 100 µM
- CC50 [13, 27]: > 100 µM
- GI50 [14]: > 100 µM
- TGI [14]: > 100 µM
- CC50 [14, 27]: > 100 µM
- GI50 [15]: > 100 µM
- TGI [15]: > 100 µM
- CC50 [15, 27]: > 100 µM
- GI50 [16]: 7.36 µM
- TGI [16]: > 100 µM
- CC50 [16, 27]: > 100 µM
- GI50 [17]: > 100 µM
- TGI [17]: > 100 µM
- CC50 [17, 27]: > 100 µM
- GI50 [18]: 13.7 µM
- TGI [18]: > 100 µM
- CC50 [18, 27]: > 100 µM
- GI50 [19]: 12.9 µM
- TGI [19]: > 100 µM
- CC50 [19, 27]: > 100 µM
- GI50 [20]: > 100 µM
- TGI [20]: > 100 µM
- CC50 [20, 27]: > 100 µM
- GI50 [21]: > 100 µM
- TGI [21]: > 100 µM
- CC50 [21, 27]: > 100 µM
- GI50 [22]: > 100 µM
- TGI [22]: > 100 µM
- CC50 [22, 27]: > 100 µM
- GI50 [23]: 3.39 µM
- TGI [23]: 37.7 µM
- CC50 [23, 27]: > 100 µM
- GI50 [24]: > 100 µM
- TGI [24]: > 100 µM
- CC50 [24, 27]: > 100 µM
- GI50 [25]: > 100 µM
- TGI [25]: > 100 µM
- CC50 [25, 27]: > 100 µM
- GI50 [26]: > 100 µM
- TGI [26]: > 100 µM
- CC50 [26, 27]: > 100 µM
